Assay outcomes deposited in PubChem BioAssay by Johns Hopkins Ion Channel Center.
This is a sample that favours compounds with a hit; in the whole collection about 3.7% have one here.
KCNK9 inh: human KCNK9 channel inhibition; Q9NPC2; HEK293 KCNK9, FluxOR thallium flux fluorescence; active compounds read low; B-score at 10 µM; 1.2% of 310,000 active; AID 488922;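 active means ratio B-score over 3 SD below the library mean, with starting fluorescence within 5 SD of its mean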;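 further: negative B-score means less thallium flux so channel inhibition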
KCNK3 inh: human KCNK3 channel inhibition, primary screen; O14649; 0.84% of 340,000 active; CHO-KCNK3 thallium flux, FluxOR fluorescence; active compounds read low; B-score at 10 µM;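 active means B-score under library mean minus 4 SD, starting fluorescence ratio at most library mean plus 5 SD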;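 further: more negative B-score means stronger inhibition of thallium flux through KCNK3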
hERG protect: shields human hERG channel from block by proarrhythmic agents; Q12809; 0.51% of 310,000 active; CHO-hERG, FluxOR thallium flux, dofetilide IC70 present; activation (rescue from dofetilide block), less the hit threshold, % at 10 µM;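 active means activation above the mean of controls blocked by dofetilide plus 5 SD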;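 further: thallium influx through hERG after potassium depolarization seen as dye fluorescence rise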
KCNQ1 inh: blocks the human KCNQ1 potassium channel | P51787 | CHO-K1 KCNQ1, FluxOR thallium flux fluorescence; active compounds read high | B-score at 10 µM | 1.3% of 310,000 active | AID 2642;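 active means compounds whose thallium flux B-score, printed positive for inhibition, exceeds three library SD while starting fluorescence stays within three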;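 further: channel opened by potassium depolarization with thallium stimulus after 20 min compound exposure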
Kir21 inh: inhibitors of mouse Kir2.1 inward-rectifier potassium channel; P35561; HEK293-Kir2.1, FluxOR thallium flux fluorescence; active compounds read low; B-score at 10 µM; 0.85% of 310,000 active; AID 1672;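 active means fluorescence ratio B-score at or below minus 3 SD of library scores, with starting-brightness B-score within 2 SD, cut at about -4.2 in these data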;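 further: channel flux triggered by added potassium and thallium sulfate stimulus; B-score of peak minus minimum fluorescence over baseline after thallium stimulus; more negative B-score means stronger Kir2.1 block with less thallium influx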
Target sequence (P35561 whole entry, looked up): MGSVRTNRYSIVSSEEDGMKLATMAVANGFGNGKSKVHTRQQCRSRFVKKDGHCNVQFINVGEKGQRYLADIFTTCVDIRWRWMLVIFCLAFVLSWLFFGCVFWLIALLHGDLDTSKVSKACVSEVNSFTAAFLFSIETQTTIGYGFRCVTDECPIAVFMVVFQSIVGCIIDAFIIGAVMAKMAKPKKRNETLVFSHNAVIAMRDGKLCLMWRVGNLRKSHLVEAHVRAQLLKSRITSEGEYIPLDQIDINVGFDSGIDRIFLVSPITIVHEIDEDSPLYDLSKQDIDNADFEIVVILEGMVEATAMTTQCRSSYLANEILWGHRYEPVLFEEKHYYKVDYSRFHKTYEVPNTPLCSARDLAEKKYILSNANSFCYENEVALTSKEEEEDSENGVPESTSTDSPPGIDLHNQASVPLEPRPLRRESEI
KCNQ1 pot: potentiators or activators of human KCNQ1 potassium channel; 0.35% of 310,000 active; B-score at 10 µM; P51787; CHO-K1 KCNQ1, thallium flux FluxOR fluorescence; active compounds read high;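 active means fluorescence ratio B-score, a plate-corrected score, at least three library SD, with initial intensity B-score within 5 SD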
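assay system = CHO-K1 cells stably expressing KCNQ1 | medium = assay buffer, equal DMSO in all wells | timing = 37 °C overnight plating, 90-min dark dye load, 20-min compound pretreatment | measured by = kinetic FluxOR thallium fluorescence, 10-s 1-Hz baseline, 110-s post-stimulus read | measure = fluorescence change relative to baseline, converted to B score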
An asterisk follows results filed as active; i = inactive; . = no result given.

SMILES	KCNK9 inh	KCNK3 inh	hERG protect	KCNQ1 inh	Kir21 inh	KCNQ1 pot
COc1cccc(NC(=O)CN(C)C(=O)c2ccc(-c3ccccc3Cl)o2)c1	i	i	-18	i	-2.1	i
S=C(N/N=C/c1cccc2ccccc12)Nc1cccc(Cl)c1	i	i	5.3*	i	-1.4	8*
Cc1ccc(-c2cc3nc(C)cc(C)n3n2)cc1	i	i	-9	i	-0.73	i
Cc1ccc(/C=C/C(=O)c2ccccc(=O)c2O)c(C)c1	i	i	26*	i	-1.2	19*
CC1(c2ccc3ccccc3c2)NC(=O)N(CC(=O)Nc2ncccc2O)C1=O (centres undefined)	.	i	.	.	.	.
CCc1nnc(NS(=O)(=O)c2ccc(NC(=O)OC)cc2)s1	i	i	-11	i	0	i
CCOc1cc(C(=O)N[C@@H](C)C(=O)N2CCC3(CC2)NCCc2[nH]cnc23)cc(OCC)c1OCC	i	i	-9	i	-0.9	i
Cc1ccc(C2(C)NC(=O)N(CC(=O)NNC(=O)c3cc(C)oc3C)C2=O)cc1 (centres undefined)	i	i	-11	i	0	i
COc1ccc(CCNC(=O)c2cc3ccccc3oc2=O)cc1	i	i	7.8*	i	0.86	i
O=C(Cn1c(=O)c2c(ncn2Cc2ccccc2)n(Cc2ccccc2)c1=O)N1CCc2ccccc21	i	i	-9	i	1.4	7*
O=C(Nc1nnc(-c2ccc3c(c2)CCCC3)o1)c1c(F)cccc1F	i	i	-11	i	-1.6	i
CC1CCCC(C)N1C(=O)CN1C(=O)c2ccccc2S1(=O)=O (centres undefined)	.	i	.	.	.	.
COc1cccc(CNC(=S)Nc2ccc(Cl)cc2C)c1	i	i	-2	i	-0.64	i
O=C(COc1ccccc1)NC(=S)Nc1ccc(Br)cn1	i	i	-6	i	-0.04	22*
C/C(=N/NC(=S)Nc1cccc(C)c1)c1cccc([N+](=O)[O-])c1	i	i	0	i	0.34	10*
CCCCOC(=O)c1ccc(NC(=S)NC(=O)c2c(Br)c(C)nn2C)cc1	i	i	2	i	2.6	i
Cc1ccc(C)c2sc(NC(=O)c3ccc(N4CCCCC4)c([N+](=O)[O-])c3)nc12	-7.8*	i	-2	i	0.86	i
O=c1nc2onnc2c(C=NO)[nH]1	.	i	.	.	.	.
COc1ccc(NC(=S)NCc2ccccc2)c(OC)c1	i	i	-7	i	0.48	i
Cc1ccccc1N(C(=O)c1snc(C(N)=O)c1N)C(C(=O)NC1CCCCC1)c1ccc(O)cc1 (centres undefined)	i	i	-9	6*	-1	i
Cc1ccccc1OCCN(C#N)c1nc(N(C)C)nc(N(C)C)n1	i	i	-5	i	0	i
CCN1c2ccccc2-c2nc3ccccc3n2C1c1ccccn1 (centres undefined)	i	-10*	-9	i	-0.06	i
Cc1ccc(N2C(=O)[C@@H]3C(C(=O)C(c4ccccc4)c4ccccc4)=NN[C@@H]3C2=O)cc1	i	i	-9	i	1.6	i
COc1cc(OC)cc(C(=O)NCCCN2CCN(CCCNC(=O)c3cc(OC)cc(OC)c3)CC2)c1	i	i	-4	i	-1.1	i
CCC(C)NC(C(=O)Nc1ccc(Cl)c([N+](=O)[O-])c1)c1ccccc1 (centres undefined)	-7*	i	-17	i	0.15	i
COc1ccc(-c2cc3nc(C)cc(N4CC(C)CC(C)C4)n3n2)cc1 (centres undefined)	i	i	-12	6*	-0.44	i
Cc1ccc(COCCN2CCN(S(=O)(=O)c3ccc(C)cc3)CCC2=O)cc1	i	i	-5	i	0.07	i
Cc1ccc(F)c([C@H]2[C@@H]3C=CCC[C@@]3(C)C(=O)N2Cc2ccccc2)c1	i	i	-6	8*	-1.2	i
CCc1cc(OCCCCNCc2ccccc2)ccc1Cl	i	i	-20	i	-11*	i
